Values after ≈ are worked out from the molar mass of the structure shown. Each block holds one compound with its values, some of them ahead of it.
Assays:
[1] = Binding affinity to yeast Hsp90 by isothermal titration calorimetry; design: species or system Saccharomyces cerevisiae
[2] = Inhibition of ATPase activity of yeast Hsp90; design: species or system Saccharomyces cerevisiae
[3] = Antitumor activity against human MAXF 401NL cells; assay type: functional, cell-based
Outline: (§1)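 Panel of 38 human solid-tumour cell lines, each tested in a monolayer proliferation assay. Growth inhibition was expressed as IC50 and IC70 values. Testing was run at Oncotest.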

[4] = Antitumor activity against human CNXF 498NL cells; assay type: functional, cell-based; outline: as §1
[5] = Antitumor activity against human PRXF LNCAP cells; assay type: functional, cell-based; outline: as §1
[6] = Antitumor activity against human PAXF 165L cells; assay type: functional, cell-based; outline: as §1
[7] = Antitumor activity against human MEXF 394NL cells; assay type: functional, cell-based; outline: as §1
[8] = Antitumor activity against human CXF HCT116 cells; assay type: functional, cell-based; conditions: HCT-116; outline: as §1
[9] = Antitumor activity against human LXF 1121L cells; assay type: functional, cell-based; outline: as §1
[10] = Antitumor activity against human RXF 1781L cells; assay type: functional, cell-based; outline: as §1
SW-620 = assay: Antitumor activity against human CXF SW620 cells; assay type: functional, cell-based; outline: as §1
[11] = Antitumor activity against human BXF T24 cells; assay type: functional, cell-based; conditions: T-24; outline: as §1
UO-31 = assay: Antitumor activity against human RXF UO31 cells; assay type: functional, cell-based; outline: as §1
SF-268 = assay: Antitumor activity against human CNXF SF268 cells; assay type: functional, cell-based; outline: as §1
[12] = Antitumor activity against human MEXF 276L cells; assay type: functional, cell-based; conditions: MEXF276L; outline: as §1
[13] = Antitumor activity against human MEXF 520L cells; assay type: functional, cell-based; outline: as §1
DU-145 [14] = assay: Antitumor activity against human DU145 tumor xenografted mouse assessed delay for tumor doubling time at 10 mg/kg, ip; assay type: functional; conditions: route intraperitoneal
MCF7 = assay: Antitumor activity against human MAXF MCF7 cells; assay type: functional, cell-based; outline: as §1
[15] = Antitumor activity against human LXF 629L cells; assay type: functional, cell-based; outline: as §1
[16] = Antitumor activity against human BXF 1218L cells; assay type: functional, cell-based; outline: as §1
CWR22R = assay: Antitumor activity against human PRXF 22RV1 cells; assay type: functional, cell-based; outline: as §1
DU-145 [17] = assay: Antitumor activity against human DU145 tumor xenografted mouse at 10 mg/kg, ip measured on day 31; assay type: functional; conditions: route intraperitoneal
Mus musculus = assay: Toxicity in human DU145 cells xenografted mouse assessed as loss of body weight at 10 mg/kg, ip on day 3; assay type: organism-based, DU-145; design: dose 10 mg/kg, route intraperitoneal; conditions: in vivo
[18] = Antitumor activity against human […] 1138L cells; assay type: functional, cell-based; outline: as §1
[19] = Antitumor activity against human CXF HT29 cells; assay type: functional, cell-based; conditions: HT-29; outline: as §1
DU-145 [20] = assay: Degradation of ErbB2 in human DU145 cell lysate by Western blot; assay type: functional, cell-based
Outline: (§2)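 DU145 prostate cancer cells were exposed to 1 or 10 µM, with time points including 48 and 96 h. Cell lysates were probed by Western blot for ErbB2, cRaf1, Hsp90 and Hsp70.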

DU-145 [21] = assay: Antitumor activity against human PRXF DU145 cells; assay type: functional, cell-based; outline: as §1
[22] = Antitumor activity against human MEXF 462NL cells; assay type: functional, cell-based; outline: as §1
[23] = Antitumor activity against human LXF H640 cells; assay type: functional, cell-based; outline: as §1
DU-145 [24] = assay: Antitumor activity against human DU145 tumor xenografted mouse assessed delay for tumor quadrupling time at 10 mg/kg, ip; assay type: functional; conditions: route intraperitoneal
[25] = Antitumor activity against human OVXF 899L cells; assay type: functional, cell-based; outline: as §1
[26] = Antitumor activity against human HNXF 536L cells; assay type: functional, cell-based; outline: as §1
[27] = Antitumor activity against human RXF 944L cells; assay type: functional, cell-based; outline: as §1
[28] = Antitumor activity against human LXF 529L cells; assay type: functional, cell-based; outline: as §1
[29] = Antitumor activity against human PAXF PANC1 cells; assay type: functional, cell-based; conditions: PANC-1; outline: as §1
OVCAR-3 = assay: Antitumor activity against human OVCAR-3 cells; assay type: functional, cell-based; outline: as §1
[30] = Antitumor activity against human RXF 486L cells; assay type: functional, cell-based; outline: as §1
[31] = Antitumor activity against human LXF 289L cells; assay type: functional, cell-based; outline: as §1
[32] = Antitumor activity against human MEXF 514L cells; assay type: functional, cell-based; outline: as §1
[33] = Antitumor activity against human PXF 1752L cells; assay type: functional, cell-based; outline: as §1
[34] = Antitumor activity against human LXF 526L cells; assay type: functional, cell-based; outline: as §1
[35] = Antitumor activity against human PRXF PC3M cells; assay type: functional, cell-based; conditions: PC-3M; outline: as §1
[36] = Antitumor activity against human OVXF 1619L cells; assay type: functional, cell-based; outline: as §1
[37] = Antitumor activity against human RXF 393NL cells; assay type: functional, cell-based; outline: as §1
DU-145 [38] = assay: Degradation of cRaf1 in human DU145 cell lysate by Western blot; assay type: functional, cell-based; outline: as §2
[39] = Antitumor activity against human GXF 251L cells; assay type: functional, cell-based; outline: as §1

Kd [1]: 1200 nM
IC50 [2]: 7000 nM
SMILES: COC1=C2C[C@@H](C)C[C@H](OC)[C@H](O)[C@@H](C)/C=C(\C)[C@H](OC(N)=O)[C@@H](OC)/C=C\C=C(/C)C(=O)NC(=CC1=O)C2=O [GELDANAMYCIN]

SMILES: CO[C@H]1[C@@H](OC)C[C@H](C)[C@@H](OC)C2=CC(=O)C=C(NC(=O)/C(C)=C/C=C\[C@H](C)[C@@H](OC(N)=O)/C(C)=C/[C@@H]1C)C2=O [MACBECIN]
IC50 [3]: < 0.01 µg/mL
IC70 [3]: < 0.01 µg/mL
IC90 [3]: < 100 µg/mL
IC50 [4]: < 0.01 µg/mL
IC70 [4]: 0.857 µg/mL (≈ 1.53 µM)
IC90 [4]: 27.8 µg/mL (≈ 49.8 µM)
IC50 [5]: 0.008 µg/mL (≈ 0.0143 µM)
IC70 [5]: 14.2 µg/mL (≈ 25.5 µM)
IC90 [5]: > 100 µg/mL
IC50 [6]: 4.16 µg/mL (≈ 7.44 µM)
IC70 [6]: 19.3 µg/mL (≈ 34.6 µM)
IC90 [6]: > 100 µg/mL
IC50 [7]: < 0.01 µg/mL
IC70 [7]: < 0.01 µg/mL
IC90 [7]: 31.6 µg/mL (≈ 56.6 µM)
IC50 [8]: 0.923 µg/mL (≈ 1.65 µM)
IC70 [8]: 6.06 µg/mL (≈ 10.8 µM)
IC90 [8]: 51.8 µg/mL (≈ 92.7 µM)
IC50 [9]: 0.048 µg/mL (≈ 0.0859 µM)
IC70 [9]: 1 µg/mL (≈ 1.79 µM)
IC90 [9]: 60 µg/mL (≈ 107 µM)
IC50 [10]: 4.33 µg/mL (≈ 7.75 µM)
IC70 [10]: 25.9 µg/mL (≈ 46.4 µM)
IC90 [10]: 127 µg/mL (≈ 227 µM)
IC50 (SW-620): < 0.01 µg/mL
IC70 (SW-620): < 0.01 µg/mL
IC90 (SW-620): 7.36 µg/mL (≈ 13.2 µM)
IC50 [11]: 1.6 µg/mL (≈ 2.87 µM)
IC70 [11]: 4.56 µg/mL (≈ 8.16 µM)
IC90 [11]: 35.9 µg/mL (≈ 64.3 µM)
IC50 (UO-31): 2.4 µg/mL (≈ 4.3 µM)
IC70 (UO-31): 4.99 µg/mL (≈ 8.94 µM)
IC90 (UO-31): 100 µg/mL (≈ 179 µM)
IC50 (SF-268): 0.527 µg/mL (≈ 0.943 µM)
IC70 (SF-268): 1.97 µg/mL (≈ 3.52 µM)
IC90 (SF-268): 7.63 µg/mL (≈ 13.7 µM)
IC50 [12]: 13.9 µg/mL (≈ 24.9 µM)
IC70 [12]: 51.8 µg/mL (≈ 92.7 µM)
IC90 [12]: 193 µg/mL (≈ 346 µM)
IC50 [13]: 9.34 µg/mL (≈ 16.7 µM)
IC70 [13]: 26.4 µg/mL (≈ 47.3 µM)
IC90 [13]: 73.6 µg/mL (≈ 132 µM)
Time (DU-145 [14]): 2.3 days
IC50 (MCF7): 0.158 µg/mL (≈ 0.283 µM)
IC70 (MCF7): 3.32 µg/mL (≈ 5.95 µM)
IC90 (MCF7): 79.4 µg/mL (≈ 142 µM)
IC50 [15]: 0.005 µg/mL (≈ 0.00895 µM)
IC70 [15]: 30.6 µg/mL (≈ 54.8 µM)
IC90 [15]: 114 µg/mL (≈ 204 µM)
IC50 [2]: 2000 nM
IC50 [16]: < 0.01 µg/mL
IC70 [16]: < 0.01 µg/mL
IC90 [16]: 37.3 µg/mL (≈ 66.7 µM)
IC50 (CWR22R): 0.189 µg/mL (≈ 0.338 µM)
IC70 (CWR22R): 1.86 µg/mL (≈ 3.33 µM)
IC90 (CWR22R): 31.6 µg/mL (≈ 56.6 µM)
T/C (DU-145 [17]): 32.2%
Activity (Mus musculus): 5.3%
IC50 [18]: 3.35 µg/mL (≈ 5.99 µM)
IC70 [18]: 11.1 µg/mL (≈ 19.9 µM)
IC90 [18]: 90.1 µg/mL (≈ 161 µM)
IC50 [19]: < 0.01 µg/mL
IC70 [19]: 0.292 µg/mL (≈ 0.523 µM)
IC90 [19]: 7.2 µg/mL (≈ 12.9 µM)
Activity (DU-145 [20]): Dose-dependent effect
IC50 (DU-145 [21]): < 0.01 µg/mL
IC70 (DU-145 [21]): < 0.01 µg/mL
IC90 (DU-145 [21]): 2.37 µg/mL (≈ 4.24 µM)
IC50 [22]: 0.456 µg/mL (≈ 0.816 µM)
IC70 [22]: 1.97 µg/mL (≈ 3.52 µM)
IC90 [22]: 41.2 µg/mL (≈ 73.8 µM)
IC50 [23]: 2.11 µg/mL (≈ 3.78 µM)
IC70 [23]: 7.33 µg/mL (≈ 13.1 µM)
IC90 [23]: 61.6 µg/mL (≈ 110 µM)
Time (DU-145 [24]): 20.4 days
IC50 [25]: 16.2 µg/mL (≈ 29 µM)
IC70 [25]: 47.2 µg/mL (≈ 84.6 µM)
IC90 [25]: 138 µg/mL (≈ 247 µM)
IC50 [26]: 1.61 µg/mL (≈ 2.89 µM)
IC70 [26]: 4.22 µg/mL (≈ 7.55 µM)
IC90 [26]: 11 µg/mL (≈ 19.7 µM)
IC90 [27]: 10 µg/mL (≈ 17.9 µM)
IC50 [28]: 8.19 µg/mL (≈ 14.7 µM)
IC70 [28]: 25.6 µg/mL (≈ 45.9 µM)
IC90 [28]: 73 µg/mL (≈ 131 µM)
IC50 [29]: 0.577 µg/mL (≈ 1.03 µM)
IC70 [29]: 3.59 µg/mL (≈ 6.43 µM)
IC90 [29]: 139 µg/mL (≈ 249 µM)
IC50 (OVCAR-3): 1.24 µg/mL (≈ 2.22 µM)
IC70 (OVCAR-3): 3.62 µg/mL (≈ 6.47 µM)
IC90 (OVCAR-3): 10.6 µg/mL (≈ 18.9 µM)
IC50 [30]: 6.72 µg/mL (≈ 12 µM)
IC70 [30]: 20.5 µg/mL (≈ 36.8 µM)
IC90 [30]: 86.6 µg/mL (≈ 155 µM)
IC50 [31]: 27.7 µg/mL (≈ 49.6 µM)
IC70 [31]: 59 µg/mL (≈ 106 µM)
IC90 [31]: 125 µg/mL (≈ 224 µM)
IC50 [32]: 7.8 µg/mL (≈ 14 µM)
IC70 [32]: 25.7 µg/mL (≈ 46 µM)
IC90 [32]: 83.8 µg/mL (≈ 150 µM)
IC50 [33]: 16.6 µg/mL (≈ 29.7 µM)
IC70 [33]: 41.7 µg/mL (≈ 74.6 µM)
IC90 [33]: 105 µg/mL (≈ 187 µM)
IC50 [34]: 6.45 µg/mL (≈ 11.5 µM)
IC70 [34]: 41.2 µg/mL (≈ 73.8 µM)
IC90 [34]: 242 µg/mL (≈ 434 µM)
IC50 [35]: 0.009 µg/mL (≈ 0.0161 µM)
IC70 [35]: 1.41 µg/mL (≈ 2.53 µM)
IC90 [35]: 19.9 µg/mL (≈ 35.7 µM)
IC50 [36]: 1.56 µg/mL (≈ 2.79 µM)
IC70 [36]: 9.15 µg/mL (≈ 16.4 µM)
IC90 [36]: > 100 µg/mL
IC50 [37]: 0.297 µg/mL (≈ 0.532 µM)
IC70 [37]: 5.18 µg/mL (≈ 9.27 µM)
IC90 [37]: 57.8 µg/mL (≈ 103 µM)
Activity (DU-145 [38]): Dose-dependent effect
IC50 [39]: 3.73 µg/mL (≈ 6.67 µM)
IC70 [39]: 25.1 µg/mL (≈ 45 µM)
IC90 [39]: 93.6 µg/mL (≈ 168 µM)
